Test results as given in ChEMBL document CHEMBL1667789, “Synthesis of 4H-chromene, coumarin, 12H-chromeno[2,3-d]pyrimidine derivatives and some of their antimicrobial and cytotoxicity activities” (2011).
Calls of active or inactive are those of the source. No cut-off for these calls is given here.

Legend:
Type in all cases: functional
Details in all cases: for zone of inhibition at 25 µg/mL: read-out: DIZ
Escherichia coli = assay: Antimicrobial activity against Escherichia coli ATCC 14169 at 25 ug/ml by agar diffusion method
In short: (§1)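 Agar diffusion on Mueller-Hinton agar. Bacterial strains came from the NODCAR Microbiology laboratory culture collection. Ampicillin was the reference standard.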

Bacillus pumilus = assay: Antimicrobial activity against Bacillus pumilus ATCC 14884 at 25 ug/ml by agar diffusion method; in short: as §1
Bacillus subtilis = assay: Antimicrobial activity against Bacillus subtilis ATCC 6633 at 25 ug/ml by agar diffusion method; in short: as §1
Candida albicans = assay: Antifungal activity against Candida albicans ATCC 10231 at 25 ug/ml by agar diffusion method
In short: (§2)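 Agar diffusion on Sabouraud's agar. Fungal strains came from the NODCAR Microbiology laboratory culture collection. Mycostatine was the reference standard.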

Staphylococcus aureus = assay: Antimicrobial activity against Staphylococcus aureus ATCC 29737 at 25 ug/ml by agar diffusion method; in short: as §1
[1] = tested on: Staphylococcus epidermidis; assay: Antimicrobial activity against Staphylococcus epidermidis ATCC 12228 at 25 ug/ml by agar diffusion method; in short: as §1
[2] = tested on: Bordetella bronchiseptica; assay: Antimicrobial activity against Bordetella bronchiseptica ATCC 4617 at 25 ug/ml by agar diffusion method; in short: as §1
Saccharomyces cerevisiae = assay: Antifungal activity against Saccharomyces cerevisiae ATCC 9080 at 25 ug/ml by agar diffusion method; in short: as §2

| SMILES | diameter of the inhibition zone (DIZ) (Escherichia coli) | diameter of the inhibition zone (DIZ) (Bacillus pumilus) | diameter of the inhibition zone (DIZ) (Bacillus subtilis) | diameter of the inhibition zone (DIZ) (Candida albicans) | diameter of the inhibition zone (DIZ) (Staphylococcus aureus) | diameter of the inhibition zone (DIZ) [1] | diameter of the inhibition zone (DIZ) [2] | diameter of the inhibition zone (DIZ) (Saccharomyces cerevisiae) | zone of inhibition at 25 µg/mL (Escherichia coli) [mm] | zone of inhibition at 25 µg/mL (Bacillus pumilus) [mm] | zone of inhibition at 25 µg/mL (Bacillus subtilis) [mm] | zone of inhibition at 25 µg/mL (Candida albicans) [mm] | zone of inhibition at 25 µg/mL (Staphylococcus aureus) [mm] | zone of inhibition at 25 µg/mL [1] [mm] | zone of inhibition at 25 µg/mL [2] [mm] | zone of inhibition at 25 µg/mL (Saccharomyces cerevisiae) [mm] |
| --- | --- | --- | --- | --- | --- | --- | --- | --- | --- | --- | --- | --- | --- | --- | --- | --- |
| CCN(CC)c1ccc2c(c1)OC(/N=C/N)=C(C#N)C2c1ccc(Cl)cc1 (stereo unspecified) | inactive | inactive | inactive | inactive | inactive | inactive | inactive | inactive | – | – | – | – | – | – | – | – |
| CCO/C=N/C1=C(C#N)C(c2ccc(Cl)cc2)c2ccc(N(CC)CC)cc2O1 (stereo unspecified) | inactive | inactive | inactive | inactive | inactive | inactive | inactive | inactive | – | – | – | – | – | – | – | – |
| CCN(CC)c1ccc2c(c1)Oc1ncn(C)c(=N)c1C2c1ccc(Cl)cc1 (stereo unspecified) | – | – | – | – | – | – | – | – | 21 | 25 | 21 | 14 | 24 | 25 | 20 | 20 |
| CCOC(=O)C1=C(N)Oc2cc(N(CC)CC)ccc2C1c1ccc(Cl)cc1 (stereo unspecified) | inactive | inactive | inactive | inactive | inactive | inactive | inactive | inactive | – | – | – | – | – | – | – | – |
| CCN(CC)c1ccc2c(c1)Oc1ncn(N)c(=N)c1C2c1ccc(Cl)cc1 (stereo unspecified) | – | – | – | – | – | – | – | – | 17 | 27 | 17 | 16 | 26 | 24 | 22 | 24 |
| CCN(CC)c1ccc2c(-c3ccc(Cl)cc3)c(C#N)c(=O)oc2c1 | inactive | inactive | inactive | inactive | inactive | inactive | inactive | inactive | – | – | – | – | – | – | – | – |
| CC1(C)S[C@@H]2[C@H](NC(=O)[C@H](N)c3ccccc3)C(=O)N2[C@H]1C(=O)O [AMPICILLIN] | – | – | – | – | – | – | – | – | 25 | 20 | 25 | – | 26 | 25 | 24 | – |
| CCN(CC)c1ccc2c(c1)OC(N)=C(C#N)C2c1ccc(Cl)cc1 (stereo unspecified) | inactive | inactive | inactive | inactive | – | – | inactive | inactive | – | – | – | – | 14 | 15 | – | – |
| CCN(CC)c1ccc2c(c1)OC(N)=C(C#N)C2c1ccc(Br)cc1 (stereo unspecified) | inactive | inactive | inactive | inactive | inactive | inactive | inactive | inactive | – | – | – | – | – | – | – | – |
| CCO/C=N/C1=C(C#N)C(c2ccc(Br)cc2)c2ccc(N(CC)CC)cc2O1 (stereo unspecified) | inactive | inactive | inactive | inactive | inactive | inactive | inactive | inactive | – | – | – | – | – | – | – | – |
| CCN(CC)c1ccc2c(-c3ccc(Br)cc3)c(C#N)c(=O)oc2c1 | inactive | inactive | inactive | inactive | inactive | inactive | inactive | inactive | – | – | – | – | – | – | – | – |
